According to ChEMBL document CHEMBL1649117, “GRL-02031, a novel nonpeptidic protease inhibitor (PI) containing a stereochemically defined fused cyclopentanyltetrahydrofuran potent against multi-PI-resistant human immunodeficiency virus type 1 in vitro” (Antimicrob Agents Chemother, 2009):

What was measured:
[1] = system: Human immunodeficiency virus 1; assay: Ratio of EC50 for HIV1 NL4-3 harboring I84V/I85V mutation in protease encoding region infected in human […] cells to EC50 for HIV1 NL4-3 infected in human MT4 cells; assay type: functional
[2] = system: Human immunodeficiency virus 1; assay: Antiviral activity against HIV1 subtype C 97ZA003 infected in human PHA-PBM cells after 7 days by MTT assay; assay type: functional, organism-based; details: Human immunodeficiency virus 1, subtype C 97ZA003, PBMC, 168 h
[3] = system: Human immunodeficiency virus 1; assay: Antiviral activity against HIV1 NL4-3 harboring V82I mutation in protease encoding region infected in human […] cells assessed as inhibition of p24 Gag protein production by ELISA; assay type: functional, organism-based; details: Human immunodeficiency virus 1, NL4-3
Summary of the method: (§1)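 Protease PCR fragments (ApaI/SmaI) were cloned into pHIV-1NLSma, and virions were harvested from transfected 293T cells over 48 h. MT-4 target cells (10^5/ml) were infected with 100 TCID50s, with or without drug, at 37°C. Day-7 supernatant p24 Gag was read by chemiluminescent enzyme immunoassay.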

[4] = system: Human immunodeficiency virus 1; assay: Antiviral activity against HIV1 NL4-3 harboring L10F/M46I/I47V/V82I/I85V mutation in protease encoding region infected in human […] cells assessed as inhibition of p24 Gag protein production by ELISA; assay type: functional, organism-based; details: Human immunodeficiency virus 1, NL4-3; summary of the method: as §1
[5] = system: Human immunodeficiency virus 1; assay: Ratio of EC50 for HIV1 NL4-3 harboring I85V mutation in protease encoding region infected in human […] cells to EC50 for HIV1 NL4-3 infected in human MT4 cells; assay type: functional
[6] = system: Human immunodeficiency virus 1; assay: Ratio of EC50 for saquinavir to compound against HIV1 NL4-3 harboring L90M mutation in protease encoding region infected in human […] cells; assay type: functional
[7] = system: Human immunodeficiency virus 1; assay: Ratio of EC50 for HIV1 NL4-3 harboring I47V mutation in protease encoding region infected in human […] cells to EC50 for HIV1 NL4-3 infected in human MT4 cells; assay type: functional
[8] = system: Human immunodeficiency virus 1; assay: Antiviral activity against HIV1 NL4-3 harboring M46I mutation in protease encoding region infected in human […] cells assessed as inhibition of p24 Gag protein production by ELISA; assay type: functional, organism-based; details: Human immunodeficiency virus 1, NL4-3; summary of the method: as §1
[9] = system: Human immunodeficiency virus 1; assay: Ratio of EC50 for HIV1 NL4-3 harboring I50V mutation in protease encoding region infected in human […] cells to EC50 for HIV1 NL4-3 infected in human MT4 cells; assay type: functional
[10] = system: Human immunodeficiency virus 1; assay: Ratio of EC50 for HIV1 NL4-3 harboring V82I mutation in protease encoding region infected in human […] cells to EC50 for HIV1 NL4-3 infected in human MT4 cells; assay type: functional
[11] = system: Human immunodeficiency virus 1; assay: Ratio of EC50 for amprenavir to compound against HIV1 NL4-3 harboring I47V mutation in protease encoding region infected in human […] cells; assay type: functional
[12] = system: Human immunodeficiency virus 1; assay: Ratio of EC50 for ritonavir to compound against HIV1 NL4-3 harboring V82I/I85V mutation in protease encoding region infected in human […] cells; assay type: functional
[13] = system: Human immunodeficiency virus 1; assay: Ratio of EC50 for HIV1 NL4-3 harboring G48V mutation in protease encoding region infected in human […] cells to EC50 for HIV1 NL4-3 infected in human MT4 cells; assay type: functional
[14] = system: Human immunodeficiency virus 1; assay: Antiviral activity against HIV1 NL4-3 harboring G48V mutation in protease encoding region infected in human […] cells assessed as inhibition of p24 Gag protein production by ELISA; assay type: functional, organism-based; details: Human immunodeficiency virus 1, NL4-3; summary of the method: as §1
[15] = system: Human immunodeficiency virus 1; assay: Antiviral activity against HIV1 NL4-3 harboring M46I/I47V mutation in protease encoding region infected in human […] cells assessed as inhibition of p24 Gag protein production by ELISA; assay type: functional, organism-based; details: Human immunodeficiency virus 1, NL4-3; summary of the method: as §1
[16] = system: Human immunodeficiency virus 1; assay: Ratio of EC50 for ritonavir to compound against HIV1 NL4-3 harboring M46I mutation in protease encoding region infected in human […] cells; assay type: functional
[17] = system: Human immunodeficiency virus 1; assay: Antiviral activity against HIV1 NL4-3 harboring L10F/I47V/V82I/I85V mutation in protease encoding region infected in human […] cells assessed as inhibition of p24 Gag protein production by ELISA; assay type: functional, organism-based; details: Human immunodeficiency virus 1, NL4-3; summary of the method: as §1
[18] = system: Human immunodeficiency virus 1; assay: Ratio of EC50 for HIV1 NL4-3 harboring M46I/I47V mutation in protease encoding region infected in human […] cells to EC50 for HIV1 NL4-3 infected in human MT4 cells; assay type: functional

SMILES: COc1ccc(S(=O)(=O)N(C[C@@H]2CCC(=O)N2)C[C@@H](O)[C@H](Cc2ccccc2)NC(=O)O[C@@H]2C[C@@H]3CCO[C@@H]3C2)cc1
- Ratio EC50 [1]: 4.2
- EC50 [2]: 15 nM
- EC50 [3]: 35 nM
- EC50 [4]: > 1000 nM
- Ratio EC50 [5]: 1
- Ratio EC50 [6]: 1
- Ratio EC50 [7]: 1.6
- EC50 [8]: 28 nM
- Ratio EC50 [9]: 0.7
- Ratio EC50 [10]: 1.5
- Ratio EC50 [11]: 1.2
- Ratio EC50 [12]: 1.6
- Ratio EC50 [13]: 1.7
- EC50 [14]: 40 nM
- EC50 [15]: 73 nM
- Ratio EC50 [16]: 1.2
- EC50 [17]: 430 nM
- Ratio EC50 [18]: 3.2
